Compounds with a hit are over-represented: about 2.2% of the library has one in this group of screens.
RORa activator = activators of human nuclear receptor RORA. CHO-K1 Gal4-RORA LBD luciferase reporter, luminescence; percent increase over mock-subtracted basal signal. activation, % at 10 µM. actives 1.5% (n = 65,000). AID 560;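 active = activation above the mean of all tested compounds plus 3 SD, cut at about 49% in these data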;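 also: 0% = DMSO-treated RORA cells and 100% = added signal equal to DMSO minus mock-transfected cells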
TNAP act mid DEA = human TNAP activation, intermediate phosphate acceptor; P05186; purified TNAP, CDP-star luminescence, 100 mM DEA, 30 min; active compounds read high; scale: 0 levamisole-inhibited, 1 vehicle-only enzyme; activation factor at 20 µM; 64,000 tested, under 10 active; AID 813;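 active = activation factor of at least 2 at 20 µM, relative to controls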
MT1-MMP txn act = activates MT1-MMP transcription; HT1080 MT1-MMP promoter luciferase reporter, luminescence, overnight; active compounds read high; activation factor at 10 µM; actives 0.16% (n = 86,000);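 active = activation factor of at least 2 for MT1-MMP transcription at 10 µM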
AP complement = orthogonal test for alternative complement pathway inhibitors; Human serum alternative complement pathway, LPS-coated ELISA, C3 deposition; tested in compound mixtures; inhibition, % at 5 µM; actives 0.08% (n = 62,000); AID 1235;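 active = inhibition above 30% in each of the two pooled mixtures holding the compound, so the lower value exceeds 30%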;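 also: 0% = serum in Mg-EGTA without compound and 100% = EDTA serum blank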
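Test system: human serum complement alternative pathway, C3 deposition onto LPS / Medium: Mg2+-EGTA GVB++ buffer containing human serum at 1:15 dilution / Probe or stimulus: Plate-bound LPS / Times: 1 h at 37 °C / Signal: ELISA with HRP anti-human C3 antibody, TMB substrate, absorbance 450 nm / Measure: percent inhibition / Repeats: two pool placements per compound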
SF1 activator = activators of human nuclear receptor SF-1 | CHO-K1 Gal4-SF-1 LBD luciferase reporter; % increase over DMSO SF-1-specific signal | activation, % at 10 µM | Q13285 | actives 1.9% (n = 65,000);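 active = activation above the mean activation of all tested compounds plus 3 SD, cut at about 50% in these data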
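Material: Gal4–SF-1 LBD one-hybrid luciferase reporter in CHO-K1 cells | Amount: 4,000 cells per well | Compound dosing: 10 µM single point, 1% DMSO | Schedule: 20 h compound treatment, 37 °C | Measured by: SteadyLite luciferase luminescence | Evaluation: Percent activation versus DMSO | Control set: DMSO-treated SF-1-transfected cells as negative, DMSO-treated mock-transfected cells lacking SF-1 as background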
Ec RNAP inh = inhibitors of Escherichia coli RNA polymerase | AID 559 | P0A8V2 | E. coli RNA polymerase, fluorescence transcription assay | inhibition, %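 (tested at 10 µM)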 | actives 0.2% (n = 62,000); in the data active = inhibition above about 20%;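 also: 0% = enzyme without compound and 100% = no enzyme blank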
Target sequence (P0A8V2 whole entry, looked up): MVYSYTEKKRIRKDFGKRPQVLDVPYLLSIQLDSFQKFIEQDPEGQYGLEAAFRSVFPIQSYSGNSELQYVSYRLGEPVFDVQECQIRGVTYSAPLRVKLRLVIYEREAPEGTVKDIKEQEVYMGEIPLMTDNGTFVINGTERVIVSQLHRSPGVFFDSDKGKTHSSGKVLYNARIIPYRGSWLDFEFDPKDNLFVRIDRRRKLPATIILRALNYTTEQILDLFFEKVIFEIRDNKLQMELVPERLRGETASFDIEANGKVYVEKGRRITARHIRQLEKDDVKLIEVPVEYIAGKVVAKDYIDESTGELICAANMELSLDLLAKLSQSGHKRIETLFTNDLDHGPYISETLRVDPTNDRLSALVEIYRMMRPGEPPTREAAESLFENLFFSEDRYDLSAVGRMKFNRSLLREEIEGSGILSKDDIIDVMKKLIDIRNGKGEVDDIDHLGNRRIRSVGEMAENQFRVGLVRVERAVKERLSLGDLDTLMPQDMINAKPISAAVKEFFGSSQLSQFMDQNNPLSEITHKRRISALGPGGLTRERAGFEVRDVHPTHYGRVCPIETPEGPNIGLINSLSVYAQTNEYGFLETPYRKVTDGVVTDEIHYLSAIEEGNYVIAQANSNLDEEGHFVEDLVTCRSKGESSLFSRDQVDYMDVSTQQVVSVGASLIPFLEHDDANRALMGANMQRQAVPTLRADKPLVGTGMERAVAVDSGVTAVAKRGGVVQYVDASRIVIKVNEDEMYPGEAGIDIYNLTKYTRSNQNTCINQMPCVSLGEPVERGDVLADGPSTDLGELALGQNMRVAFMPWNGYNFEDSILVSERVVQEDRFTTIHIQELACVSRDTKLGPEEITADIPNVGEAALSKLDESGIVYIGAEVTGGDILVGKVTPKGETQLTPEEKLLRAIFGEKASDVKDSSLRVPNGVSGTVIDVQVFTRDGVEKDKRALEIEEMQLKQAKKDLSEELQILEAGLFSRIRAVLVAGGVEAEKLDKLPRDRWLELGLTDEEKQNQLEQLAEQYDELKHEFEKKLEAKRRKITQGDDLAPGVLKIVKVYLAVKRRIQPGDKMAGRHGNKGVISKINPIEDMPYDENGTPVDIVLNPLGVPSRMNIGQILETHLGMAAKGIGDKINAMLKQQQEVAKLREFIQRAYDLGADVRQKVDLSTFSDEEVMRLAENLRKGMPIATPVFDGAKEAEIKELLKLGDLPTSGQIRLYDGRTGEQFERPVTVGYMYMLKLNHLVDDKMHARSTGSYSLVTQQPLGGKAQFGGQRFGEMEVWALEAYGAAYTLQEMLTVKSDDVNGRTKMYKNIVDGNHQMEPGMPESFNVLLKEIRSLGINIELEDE
* hit, by the source's call; · = no result shown.

SMILES	RORa activator	TNAP act mid DEA	MT1-MMP txn act	AP complement	SF1 activator	Ec RNAP inh
Cc1cccc(-n2ccnc2SCC(=O)Nc2nccs2)c1	-13	1	1.6	-2	60*	5
Cc1cc(C(=O)CSc2nnc(-c3ccco3)o2)c(C)n1-c1ccc2c(c1)OCCO2	20	0.9	1.3	-11	7	-7
O=C(CN1C(=O)C2(OCCO2)c2ccccc21)c1ccc(Br)cc1	15	0.9	1.1	5	4	3
Cc1nc2nc(-c3ccccc3)nn2c(C)c1Cl	77*	1	2.2*	18	103*	5
CCSc1nnc(NC(=O)c2cccs2)s1	50*	0.9	1.3	12	43	6
N#Cc1c(/N=C/c2cccs2)sc2c1CCCCC2	39	0.8	0.3	-3	-12	6
CCCCCCCc1nc2c(=O)[nH]c3ccccc3c2o1	·	·	0.8	·	·	·
Cn1c2c(c(=O)n(C)c1=O)C(c1cc3c(cc1Br)OCO3)CC(=O)N2 (stereo not drawn)	-15	1	1.1	32*	-15	5
CCCC(=O)Nc1nc2ccc(OC)cc2s1	56*	0.9	1.4	13	54*	5
O=P(N[C@@H](c1ccccc1)[C@@H]1C[C@H]1CCO)(c1ccccc1)c1ccccc1	·	·	1.3	·	·	·
c1ccc(-n2nc3c(ccc4cnnc43)[nH]2)cc1	55*	1	1.7	-4	36	10
CC(C)c1ccc2oc(-c3ccc(NC(=O)c4ncn[nH]4)cc3)nc2c1	33	1	1	5	66*	8
CCOC(=O)c1cnc(SC)nc1Sc1ccccc1	·	·	1.1	·	·	·
Cc1cc(=O)c2n(Cc3ccccc3Cl)nc[n+]2[nH]1	-3	0.9	1.3	-1	-11	57*
Cc1c(C(=O)NCc2ccco2)sc2nc(-c3ccccc3)cn12	87*	0.9	1.1	6	52*	8
CC1(C)Cc2ccccc2-c2nnc(SCC(=O)Nc3ccc4c(c3)OCO4)n21	-1	0.9	0.9	56*	-13	-3
CC(=O)Nc1ccc2nc(-c3ccccn3)[nH]c2c1	65*	1	1.3	7	48	5
Clc1cc(Cl)c2nc(N3CCCCC3)sc2c1	24	0.9	2.1*	17	61*	4
O=C(O)C(Cc1c[nH]c2ccccc12)NS(=O)(=O)c1cccc2nsnc12 (stereo not drawn)	7	0.9	1.1	·	18	7
COc1ccc(CCNC(=O)CCC2COc3ccccc3O2)cc1OC (stereo not drawn)	·	·	1.1	·	·	·
COc1ccc(Nc2nc(Nc3ccc(OC)cc3)nc(SC3=NCCS3)n2)cc1	·	·	1	·	·	·
CCCOc1ccc(Br)cc1/C=N/O	·	·	1.3	·	·	·
CCOC(=O)c1cnc(SCC(=O)c2ccccc2)nc1N	59*	0.8	1.4	13	29	·
CCCCOc1ccc(-c2nnn(CC(=O)NCc3ccco3)n2)cc1	198*	0.9	0.8	-6	37	6
COC(=O)c1cc2c(=O)n3ccccc3nc2n(Cc2cccnc2)c1=N	1	0.9	1.2	-6	-12	1
SMILES	RORa activator	TNAP act mid DEA	MT1-MMP txn act	AP complement	SF1 activator	Ec RNAP inh
O=C(Nc1ccc2oc(-c3ccccc3F)nc2c1)c1ccc2c(c1)OCCO2	61*	1	·	2	31	4
Cc1cc(C(=O)Nc2sc3c(c2C#N)CCC(C)C3)no1 (stereo not drawn)	53*	0.9	0.8	13	97*	9
Cc1ccccc1Cn1c(=O)c2c(nc3n2CCN3Cc2ccco2)n(C)c1=O	-18	1	0.8	46	-6	2
CCOC(=O)/C=C/C(=O)OCC(=O)Nc1ccc(Cl)cn1	·	·	1.2	·	·	·
CC(=O)Nc1ccc2oc(-c3cc(F)c(F)cc3Cl)nc2c1	52*	0.9	·	-2	53*	·
COc1cccc(C(=O)Nc2ccc(-c3nnc(-c4ccco4)o3)cc2)c1	37	0.9	1.2	4	11	10
Cc1c(C(=O)Nc2ccc(Cl)cn2)oc2ccccc12	-20	0.8	2.1*	-5	2	8
C#CCCCC(=O)Nc1ccccc1	·	·	1.1	·	·	·
O=C(Nc1scc(-c2ccc(F)cc2)c1C(=O)O)c1ccco1	30	1	1.2	7	28	4
